# An excerpt weighted towards active compounds, which were near 9.6% of everything screened.
# PMI act: activators of human PMI, primary screen, biochemical, fluorescence intensity, near-Km mannose 6-phosphate; Mannose-6-phosphate isomerase (Homo sapiens), P34949; purified human PMI, coupled resazurin fluorescence, 20 min; stronger effect = higher value; 1 = vehicle control, 0 substrate-free wells; AID 1214, 2008; 190,000 tested, 0.005% active; activation factor at 20 µM;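 active means activation factor of 2 or more at 20 µM, relative to plate controls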
# Target sequence (P34949 whole entry, looked up): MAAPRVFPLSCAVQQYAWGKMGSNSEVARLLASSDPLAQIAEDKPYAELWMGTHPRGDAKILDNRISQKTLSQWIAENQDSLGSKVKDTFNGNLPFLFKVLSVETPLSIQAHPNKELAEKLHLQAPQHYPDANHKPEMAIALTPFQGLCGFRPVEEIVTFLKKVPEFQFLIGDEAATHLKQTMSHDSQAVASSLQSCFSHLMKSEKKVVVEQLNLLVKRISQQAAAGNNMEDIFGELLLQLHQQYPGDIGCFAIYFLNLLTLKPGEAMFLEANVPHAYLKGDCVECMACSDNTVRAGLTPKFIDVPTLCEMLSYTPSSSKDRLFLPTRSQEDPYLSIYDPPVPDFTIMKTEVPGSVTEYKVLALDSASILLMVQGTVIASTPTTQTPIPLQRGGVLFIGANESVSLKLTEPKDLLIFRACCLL
# PMI act hi M6P: human PMI activators, high substrate, primary screen, biochemical, fluorescence intensity, near-saturating mannose 6-phosphate; coupled PMI enzyme assay, resazurin fluorescence, 20 min; stronger effect = higher value; 1 = untreated enzyme, 0 = substrate-free blank; 190,000 tested, 0.34% active; activation factor at 20 µM; Mannose-6-phosphate isomerase (Homo sapiens), P34949;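 active means activation factor of 2 or more at 20 µM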
#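 Material: human phosphomannose isomerase with PGI, G6PDH, diaphorase coupling enzymes / Reagent: Man-6-P substrate 1.0 mM / Dosing: single compound dose of 20 µM, 1% DMSO final / Incubation: enzyme reaction with compound 20 min at room temperature / Signal: resorufin fluorescence (Ex 544/Em 590 nm) from resazurin via diaphorase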
# HCT116 PTEN-null: growth suppression of PTEN-null HCT116, primary screen, cell-based, CellTiter-Glo. 140,000 tested, 1.2% active. HCT116 PTEN-null viability, 60 h; stronger effect = lower value. viability, % at 10 µM;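 active means viability at or below a set limit, 4 SD under the median of all tested compounds, cut at about 3.7% in these data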;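 further: PTEN knockout HCT116 line with beta catenin targeted HCT116 as companion control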
# L major viab: Leishmania major promastigote growth inhibition, primary screen; Leishmania major promastigotes, resazurin fluorescence viability; inhibition, % at 10 µM; 200,000 tested, 9% active; in the data active means inhibition above about 50%;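 further: promastigotes grown with compound for 44 hours at 28 °C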
# HCT116 bCat-KO: primary screen for growth suppressors in beta-catenin knockout HCT116 cells (colon tumor, human); HCT116 beta-catenin knockout viability, CellTiter-Glo, 60 h; stronger effect = lower value; viability, % at 10 µM; 140,000 tested, 1.5% active; AID 818, 2007;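 active means viability at or under a set limit, the compound median less 4 SD, cut at about 6% in these data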;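 further: 0% = Hyamine 1622 control at 20 µM and 100% = untreated cell control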
# * marks the source's active call; other numbers are inactive results; / = no result shown.
SMILES,PMI act,PMI act hi M6P,HCT116 PTEN-null,L major viab,HCT116 bCat-KO
NC(=S)N/N=C\c1c2ccccc2cc2ccccc12,1.6,2.3*,50,15,54
CC(C)N1CCc2c(sc(NC(=O)c3nc4ccccc4s3)c2C(N)=O)C1,1.3,1,/,24,/
CC/C(=C\c1oc2cc3ccccc3cc2[n+]1CC)Nc1ccccc1,1.2,0.8,/,100*,/
COc1ccccc1Nc1ccc([N+](=O)[O-])cc1N,0.8,0.9,96,44,90
Cc1cccc2cc(CN(Cc3nnnn3C3CCCCC3)C3CCCC3)c3nnnn3c12,0.9,0.9,58,50*,63
CCCCC(NC(=O)c1ccc(Cl)cc1)C(=O)O (configuration not stated),1.1,1,108,86*,97
CCc1cccc(OCCCCNCCCOC)c1,1,1.1,93,99*,95
CN1CCCN(C(=O)/C=C/c2ccc(Cl)cc2Cl)CC1,1.2,1.1,/,99*,/
Cc1ccnc(NS(=O)(=O)c2cnc(Cl)c(Br)c2)c1,1.1,1.1,87,-7,94
CC1(C)c2ccccc2N2CCC(=O)NC21/C=C/c1ccco1 (configuration not stated),1.1,1,95,7,94
COc1ccc2c(c1)c1ncn(CCCN3CCOCC3)c(=O)c1n2C,0.8,0.9,90,55*,88
CCOC(=O)c1c(NC(=O)CSc2nnc(-c3ccncc3)n2Cc2ccco2)sc(C(C)=O)c1C,/,/,/,-2,/
c1ccc(NC2=NCCCCS2)cc1,1.1,1.1,108,-3,97
O=C(c1ccccc1)c1nn(-c2ccccc2)c(=O)cc1C(F)(F)F,0.9,0.9,14,11,17
OCCNc1nc(-c2ccccc2)nc2ccccc12,1,0.9,/,20,/
Cc1cccnc1NC(=O)c1ccc([N+](=O)[O-])o1,0.9,1,45,77*,56
O=S(=O)(c1ccc(N=C2NN=C(c3cc(F)ccc3F)CS2)cc1)N1CCOCC1,1.7,2.3*,/,16,/
Cc1cccc(C)c1OCc1nnc(NC(=O)CSc2ccc(Cl)cc2)s1,0.9,0.9,97,59*,86
COc1cc(S(=O)(=O)NCCCN2CCOCC2)ccc1Cl,0.9,1,111,93*,95
CCC(C)c1ccc(NC(=O)COc2c(F)c(F)c(C(F)(F)F)c(F)c2F)cc1 (configuration not stated),0.8,0.9,79,-3,75
COc1ccccc1C(=O)C1CCCN(C(=O)c2cccnc2SC)C1 (configuration not stated),1,1.1,/,-6,/
CCCC(NS(=O)(=O)c1ccc(Br)cc1)C(=O)O (configuration not stated),0.9,1,108,-6,94
CCc1ccc(C(=O)COC(=O)C(CCSC)NC(=O)c2ccccc2)cc1 (configuration not stated),0.8,0.9,98,38,95
O=[N+]([O-])c1cccc(/C=N/Nc2nc(N3CCOCC3)nc(N3CCOCC3)n2)c1,1,1,102,73*,102
CCCCC(CC)CNC(=O)C1C2C=CC(C2)C1C(=O)O (configuration not stated),0.9,1,88,-1,98
SMILES,PMI act,PMI act hi M6P,HCT116 PTEN-null,L major viab,HCT116 bCat-KO
O=S(=O)(NCCCN1CCOCC1)c1ccc2c(c1)OCCO2,1,0.9,/,7,/
Cc1ccc(S(=O)(=O)N(C)C)cc1NC(=S)N1CCCCC1CO (configuration not stated),1.2,1.1,/,8,/
CN(C)c1ccc(C=C(c2nnnn2-c2ccccc2)c2nnnn2-c2ccccc2)cc1,0.9,1,80,4,87
COc1ccc(CCNC(=O)C(C(=O)c2ccccc2)n2cc(Cl)ccc2=O)cc1OC (configuration not stated),1,0.8,95,55*,90
CCOC(=O)c1oc2ccccc2c1NC(=O)c1cccc(OC)c1OC,1,1,45,3,54
c1cnc(N2CCN(Cc3c[nH]c4ccccc34)CC2)nc1,1,0.9,39,0,60
COc1ccccc1C(=O)N1CCN(Cc2ccc3c(c2)OCO3)CC1,0.9,0.9,93,-10,88
Cn1cccc1C1C(C#N)=C(N)OC2=C1C(=O)CC(C)(C)C2 (configuration not stated),0.9,1,/,0,/
Oc1cccc(C(Nc2nccs2)c2ccc3cccnc3c2O)c1 (configuration not stated),0.8,0.4,/,100*,/
Cc1cc(C)c(S(=O)(=O)c2ccccc2C)c(N(C)C)n1,1,1,94,-1,89
CN1C(=O)C2(c3ccccc31)N(C)CC(c1ccccn1)C21SC(=S)N(Cc2ccco2)C1=O (configuration not stated),0.9,1,53,100*,60
Cc1ccccc1C(=O)NNC(=O)CSc1nnc(C)n1-c1ccccc1,0.9,1,101,-4,99
CCN(CC)c1ccc(N2C(=O)/C(=C/c3cccnc3)SC2=S)cc1,0.9,0.8,96,-3,93
CCN(CC)c1cc(C)c2cc(NC(=O)c3ccc(Br)o3)ccc2n1,0.5,0.3,9,80*,12
COC(=O)C1=C(C)N(Cc2ccco2)C(=O)N[C@@H]1c1cccc(C(F)(F)F)c1,0.9,0.9,0.7*,21,0.7*
Cc1[nH]c2ccccc2c1C(c1ccncc1)N1CCN(c2ccccc2F)CC1 (configuration not stated),0.8,0.9,78,51*,73
CCN(CC)C(=O)CSc1nc2cc3c(cc2c(=O)n1Cc1ccc(OC)cc1)OCO3,1,1.1,/,9,/
N#C/C(=C\Nc1ccc2c(c1)OCCO2)c1nc2ccccc2[nH]1,0.9,1,77,18,80
CCOC(=O)NC(=O)C(=CNc1ccccc1C)C(=O)NC(=O)OCC,1,1,99,-1,104
COc1ccc(OC)c(S(=O)(=O)NCc2cn3c(C)csc3n2)c1,1,0.9,105,-7,91
CC#CC[N+](C)(C)CCCCCCCCCCCC,0.9,0.9,0.6*,100*,0.8*
